The target in experiment [1] is T1, Cannabinoid receptor 1 (Homo sapiens, UniProt P21554). The experiment is described as follows: Displacement of [3H]CP55940 from human CB1 receptor expressed in HEK293 cells after 1 hr by liquid scintillation spectrophotometry. It counts as cell-based. A digest of the protocol:
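Membranes (50 µg) from HEK-293 cells stably expressing human CB1, cultured in DMEM/10% FBS. Incubated with 0.5 nM [3H]CP55,940 and test compound at 1 nM–10 µM in buffer with BSA (5 mg/mL), 1 h at 30 °C. Nonspecific binding defined with excess unlabelled CP55,940. Filtered through GF/B, then scintillation counting.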
On the technique in general: Displacement assays read how much labelled ligand stays bound in the presence of the test substance.

A further experiment has as its target Cannabinoid receptor 2 (Homo sapiens, UniProt P34972). In words: Displacement of [3H]CP55940 from human CB2 receptor expressed in CHO cells after 1 hr by liquid scintillation spectrophotometry. It counts as cell-based. A digest of the protocol: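 Membranes (50 µg) from CHO cells stably expressing human CB2, cultured in DMEM/10% fetal calf serum. Incubated with 0.5 nM [3H]CP55,940 and test compound at 1 nM–10 µM with BSA (5 mg/mL), 1 h at 30 °C. Nonspecific binding defined with excess unlabelled CP55,940. GF/B filtration, then scintillation counting.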

Experiment [2] deals with Mus musculus. In words: Locomotor activity in Harlan ICR mouse assessed as inhibition of activity level at 6.2 umol/kg, iv from 5 to 15 mins by spontaneous locomotor activity test relative to vehicle treated control. It counts as functional, organism-based. An outline of the steps:
(§1)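 Spontaneous activity in male ICR mice (18–25 g) after one iv tail-vein probe dose in 1:1:18 emulphor–ethanol–saline. Photocell beam interruptions (16 beams per chamber) recorded over 10 min, 5–15 min after dosing. Reported as % inhibition relative to the vehicle group. n = 6 per dose.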

A further experiment is filed under the species Homo sapiens. In words: Selectivity ratio of Ki for human CB1 receptor to Ki for human CB2 receptor.
Experiment [3] concerns the target T1, Cannabinoid receptor 1. The experiment is described as follows: Activation of human CB1 receptor expressed in HEK293 cells assessed as [35S]GTPgamma binding after 90 mins by liquid scintillation spectrophotometry. It counts as functional, cell-based. A digest of the protocol: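 Membranes from HEK-293 cells stably expressing human CB1, pelleted at 50,000g and taken up in Tris-HCl pH 7.4 with MgCl2, EGTA and NaCl. 10 µg protein with BSA, 20 µM GDP, 0.1 nM [35S]GTPγS and graded test concentrations, 90 min at 30 °C. 2 µM CP55,940 run as internal standard; basal without agonist, nonspecific with 10 µM GTPγS. Filtration, then scintillation counting.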

In experiment [4] the test system is Mus musculus. In words: Antinociceptive activity in Harlan ICR mouse assessed as latency to heat-induced tail flicking at 83 umol/kg, iv at 20 mins relative to control. It counts as functional.
Experiment [5] relates to Mus musculus. The experiment is described as follows: Locomotor activity in Harlan ICR mouse assessed as inhibition of activity level at 83 umol/kg, iv from 5 to 15 mins by spontaneous locomotor activity test relative to vehicle treated control. Type of experiment: functional. An outline of the steps: (§2)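 Male ICR mice, n = 6 per dose, single probe dose iv in emulphor–ethanol–saline 1:1:18. Photocell beam interruptions recorded over 10 min, at 5–15 min after dosing. Result given as % inhibition relative to the vehicle group.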

The test system of experiment [6] is Mus musculus. The experiment is described as follows: Induction of catalepsy in Harlan ICR mouse at 83 umol/kg, iv at 40 mins measured for 5 mins by ring immobility test. It counts as functional. A digest of the protocol: (§3)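 Male ICR mice given a single iv probe dose in emulphor–ethanol–saline 1:1:18. At 40 min placed on a 5.5 cm ring raised 16 cm and observed for 5 min by blinded raters. Up to 5 escapes allowed; mice escaping before 2.5 min excluded. Immobility index = time motionless / 300 s × 100.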

In experiment [7] the test system is Mus musculus. In words: Hypothermic activity in Harlan ICR mouse assessed as change in rectal temperature at 83 umol/kg, iv at 30 mins. Type of experiment: functional. A digest of the protocol:
(§4)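 Male ICR mice, n = 6 per dose. Single probe dose iv in emulphor–ethanol–saline 1:1:18. Rectal temperature taken with a thermistor probe at 25 mm depth before dosing and at 30 min. Result given as change from pre-injection value (°C).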

Experiment [8] has as its system Mus musculus. The experiment is described as follows: Hypothermic activity in Harlan ICR mouse assessed as change in rectal temperature at 6.9 umol/kg, iv at 30 mins. It counts as functional. An outline of the steps: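 Male ICR mice, 18–25 g, dosed iv in the tail vein with a single probe dose in emulphor–ethanol–saline 1:1:18. Rectal thermistor probe inserted to 25 mm. Baseline read before injection and again at 30 min. Reported as the change from pre-injection temperature (Δ°C). n = 6 per dose.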

Experiment [9] deals with Mus musculus. The experiment is described as follows: Antinociceptive activity in Harlan ICR mouse assessed as latency to heat-induced tail flicking at 6.9 umol/kg, iv at 20 mins relative to control. It counts as functional.
Experiment [10] concerns Mus musculus. In words: Locomotor activity in Harlan ICR mouse assessed as inhibition of activity level at 6.9 umol/kg, iv from 5 to 15 mins by spontaneous locomotor activity test relative to vehicle treated control. It counts as functional. An outline of the steps: as §1
The test system of experiment [11] is Mus musculus. The experiment is described as follows: Induction of catalepsy in Harlan ICR mouse at 6.9 umol/kg, iv at 40 mins measured for 5 mins by ring immobility test. Type of experiment: functional. A digest of the protocol: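 Ring test on male ICR mice given one probe dose iv (tail vein; 1:1:18 emulphor–ethanol–saline). At 40 min each mouse is placed on a 5.5 cm ring 16 cm high and scored over 5 min by blinded observers. Up to 5 escapes allowed; data dropped if escapes occur before 2.5 min. Immobility index = time motionless/300 s × 100. n = 6 per dose.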

In experiment [12] the test system is Mus musculus. The experiment is described as follows: Antinociceptive activity in Harlan ICR mouse assessed as latency to heat-induced tail flicking at 86 umol/kg, iv at 20 mins relative to control. It counts as functional.
The subject of experiment [13] is Mus musculus. The experiment is described as follows: Locomotor activity in Harlan ICR mouse assessed as inhibition of activity level at 86 umol/kg, iv from 5 to 15 mins by spontaneous locomotor activity test relative to vehicle treated control. Type of experiment: functional. An outline of the steps:
as §2

In experiment [14] the test system is Mus musculus. The experiment is described as follows: Hypothermic activity in Harlan ICR mouse assessed as change in rectal temperature at 86 umol/kg, iv at 30 mins. Type of experiment: functional, organism-based. A digest of the protocol: as §4
The test system of experiment [15] is Mus musculus. The experiment is described as follows: Hypothermic activity in Harlan ICR mouse assessed as change in rectal temperature at 77 umol/kg, iv at 30 mins. Type of experiment: functional. A digest of the protocol:
as §4

For experiment [16], the system named is Mus musculus. The experiment is described as follows: Induction of catalepsy in Harlan ICR mouse at 77 umol/kg, iv at 40 mins measured for 5 mins by ring immobility test. Type of experiment: functional. An outline of the steps: as §3
In experiment [17] the test system is Mus musculus. The experiment is described as follows: Antinociceptive activity in Harlan ICR mouse assessed as latency to heat-induced tail flicking at 77 umol/kg, iv at 20 mins relative to control. It counts as functional.
The subject of experiment [18] is Mus musculus. The experiment is described as follows: Locomotor activity in Harlan ICR mouse assessed as inhibition of activity level at 77 umol/kg, iv from 5 to 15 mins by spontaneous locomotor activity test relative to vehicle treated control. It counts as functional. A digest of the protocol:
as §2

Activity calls are given as the source filed them. No cut-off for these calls is given here.

T1 sequence (P21554 whole entry): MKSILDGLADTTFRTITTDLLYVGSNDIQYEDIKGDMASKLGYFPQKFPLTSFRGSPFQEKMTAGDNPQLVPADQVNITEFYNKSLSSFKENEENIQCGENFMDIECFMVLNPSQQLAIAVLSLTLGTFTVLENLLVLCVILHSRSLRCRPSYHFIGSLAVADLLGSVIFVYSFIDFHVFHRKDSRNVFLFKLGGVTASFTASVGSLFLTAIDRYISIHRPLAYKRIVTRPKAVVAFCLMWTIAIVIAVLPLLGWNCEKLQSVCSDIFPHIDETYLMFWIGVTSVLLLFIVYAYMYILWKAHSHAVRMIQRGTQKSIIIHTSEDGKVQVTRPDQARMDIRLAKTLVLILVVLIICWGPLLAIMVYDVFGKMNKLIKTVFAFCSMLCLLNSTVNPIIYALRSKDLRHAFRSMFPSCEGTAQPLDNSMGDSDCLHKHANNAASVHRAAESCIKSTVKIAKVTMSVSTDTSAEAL
Chain of Cannabinoid receptor 2 (P34972 whole entry): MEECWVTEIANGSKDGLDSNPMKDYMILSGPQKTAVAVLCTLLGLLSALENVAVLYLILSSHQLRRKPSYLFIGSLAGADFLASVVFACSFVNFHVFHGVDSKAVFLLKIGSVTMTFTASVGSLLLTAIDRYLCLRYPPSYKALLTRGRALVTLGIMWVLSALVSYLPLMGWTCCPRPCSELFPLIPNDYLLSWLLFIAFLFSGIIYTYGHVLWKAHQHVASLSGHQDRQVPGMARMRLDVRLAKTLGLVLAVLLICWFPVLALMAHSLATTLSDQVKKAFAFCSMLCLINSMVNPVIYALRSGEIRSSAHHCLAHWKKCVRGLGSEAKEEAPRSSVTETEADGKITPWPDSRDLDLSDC

As to `CCCCCn1c(C)c(C(=O)c2cccc3cccc(I)c23)c2ccccc21`, the Ki (as a rule, a dissociation constant, usually derived from enzyme kinetics or from competition with a known ligand) on Cannabinoid receptor 1 [1] turned out to be 522 nM; on Cannabinoid receptor 2 it was 13 nM. The inhibition entry in the experiment on Mus musculus [2] was “inactive”. In addition, in the experiment listed under Homo sapiens, the Ratio Ki was 40.
On to `C=C1CC[C@@H]2[C@@H](C1)c1ccc(C(C)(C)CCCCCC)cc1OC2(C)C`, for which the outcome at Cannabinoid receptor 1 [3] was inactive.
Regarding `CCCn1c(C)c(C(=O)c2ccc(Cl)c3ccccc23)c2ccccc21`, the figures for the Ki on Cannabinoid receptor 1 [1] and on Cannabinoid receptor 2 were 187 nM and 22 nM, respectively. In addition, the Activity is 100% in the experiment with Mus musculus [4], 70% with Mus musculus [6] and -5.4% in the experiment on Mus musculus [7]. Further, the inhibition in vivo (in general, the relative decrease from the control value, in per cent) at 83 µmol/kg in the experiment with Mus musculus [5] was determined as 70%. Besides, in the experiment listed under Homo sapiens, the Ratio Ki was determined as 9.
As for `CCCCCn1c(C)c(C(=O)c2cccc3cccc(Br)c23)c2ccccc21`, the Activity in the experiment with Mus musculus [8] is -3.7%; in the experiment with Mus musculus [9], 100%; with Mus musculus [11], 53%. The inhibition constant (Ki) on Cannabinoid receptor 1 [1] turned out to be 54 nM; on Cannabinoid receptor 2 it was 10 nM. Moreover, the inhibition in vivo at 6.9 µmol/kg with Mus musculus [10] is 79%. In addition, the Ratio Ki in the experiment listed under Homo sapiens worked out at 5.5.
For `CCCn1cc(C(=O)c2cccc3cccc(Cl)c23)c2ccccc21`, the Ki at Cannabinoid receptor 1 [1] worked out at 642 nM; at Cannabinoid receptor 2, 134 nM. The Activity in the experiment on Mus musculus [12] was found to be 72%. Further, the Ratio Ki in the experiment filed under Homo sapiens came out at 4.8. In addition, the inhibition in vivo at 86 µmol/kg in the experiment with Mus musculus [13] came to 68%. For the same compound, the outcome with Mus musculus [14] was inactive.
With `CCCCCn1c(C)c(C(=O)c2ccc(Cl)c3ccccc23)c2ccccc21`, the Ki on Cannabinoid receptor 1 [1] turned out to be 8.9 nM; at Cannabinoid receptor 2, 2.3 nM. Besides, the figures for the Activity in the experiment on Mus musculus [15], in the experiment on Mus musculus [16] and in the experiment with Mus musculus [17] were -6.4%, 88% and 100%, respectively. Besides, the Ratio Ki in the experiment listed under Homo sapiens came out at 4. Also, in the experiment with Mus musculus [18], the inhibition in vivo at 77 µmol/kg was found to be 94%.
For `CCCn1c(C)c(C(=O)c2cccc3cccc(Cl)c23)c2ccccc21`, the Ki at Cannabinoid receptor 1 [1] is over 10000 nM; at Cannabinoid receptor 2 it was 174 nM. Besides, the Activity in the experiment with Mus musculus [4] is 42%; in the experiment on Mus musculus [6], 15%; in the experiment with Mus musculus [7], -2.3%. The inhibition in vivo at 83 µmol/kg in the experiment with Mus musculus [5] stood at 70%. Moreover, the Ratio Ki in the experiment listed under Homo sapiens was over 57.
